A selection: hits, their analogues and other compounds. The true share with any hit is near 2%.
PP5 primary – blocks human protein phosphatase 5 activity | purified PP5c, OMFP substrate fluorescence | inhibition, % at 6.7 µM | 0.18% of 320,000 active;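 active = inhibition above the campaign's mean inhibition across all tested compounds plus 3 SD, cut at about 9.5% in these data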;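 also: 0% = DMSO only and 100% = 100 µM cantharidin control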
UCH37 DUB inh – human UCH37 deubiquitinating enzyme inhibition. Q9Y5K5. purified proteasome/UCH37, Ub-AMC cleavage fluorescence. inhibition, % (test concentration not listed). 0.33% of 330,000 active. AID 588478;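 active = mean inhibition over replicate wells above about 20%, limit read from the data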;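 also: 0% = compound-free wells with enzyme and 100% = wells lacking proteasome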
Target sequence (Q9Y5K5 whole entry, looked up): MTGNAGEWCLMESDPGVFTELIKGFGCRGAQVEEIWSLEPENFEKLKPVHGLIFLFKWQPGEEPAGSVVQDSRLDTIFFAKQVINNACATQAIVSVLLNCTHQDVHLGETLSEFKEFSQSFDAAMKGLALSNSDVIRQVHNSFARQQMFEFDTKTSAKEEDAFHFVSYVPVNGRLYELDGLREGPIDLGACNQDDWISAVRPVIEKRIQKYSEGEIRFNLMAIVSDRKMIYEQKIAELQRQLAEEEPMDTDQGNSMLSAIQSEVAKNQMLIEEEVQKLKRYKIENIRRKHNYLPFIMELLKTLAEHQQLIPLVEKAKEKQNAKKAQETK
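Assay system: Proteasome-bound UCH37. Buffer or medium: pH 7.4 Tris-HCl (50 mM) with ovalbumin, ATP-MgCl2, DTT. Incubation: 30 min preincubation with enzyme, 25 min cleavage at room temperature. Measured by: fluorescence, ex 355 nm, em 460 nm. Read-out basis: percent inhibition. Control set: wells without proteasome as full block, compound-free enzyme plus substrate as uninhibited.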
CTSL1 counter – blocks F. hepatica cathepsin L1 in PFM18AAP counter-screen. AID 1906. inhibition, % at 5.96 µM. 0.49% of 300,000 active. recombinant F. hepatica cathepsin L1, Z-Leu-Arg-MCA fluorescence;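 active = inhibition above the mean of all tested compounds plus 3 SD, set per screening campaign, cut at about 17% in these data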;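 also: 0% = plate median of test compound wells and 100% = 1 µM Z-Phe-Ala-diazomethylketone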
GSTO1 counter – blocks human GSTO1 in RBBP9 counter-screen. recombinant GSTO1, activity-based probe fluorescence polarization. P78417. 1.1% of 300,000 active. inhibition, % at 5.96 µM;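 active = inhibition above the campaign mean inhibition plus 3 SD, cut at about 35% in these data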;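 also: 0% = GSTO1-1 with DMSO and 100% = wells lacking GSTO1-1 enzyme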
Target sequence (P78417 whole entry, looked up): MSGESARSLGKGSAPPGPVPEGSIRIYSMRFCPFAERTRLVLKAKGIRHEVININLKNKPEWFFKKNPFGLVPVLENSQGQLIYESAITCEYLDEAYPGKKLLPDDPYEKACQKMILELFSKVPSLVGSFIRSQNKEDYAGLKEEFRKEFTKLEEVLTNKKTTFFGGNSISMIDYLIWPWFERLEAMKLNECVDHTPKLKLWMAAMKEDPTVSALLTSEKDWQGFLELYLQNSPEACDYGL
PAD4 FP inh – inhibitors of human PAD4; Q9UM07; recombinant PAD4, RCA probe fluorescence polarization; inhibition, % at 6.36 µM; 0.41% of 330,000 active; AID 485272;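 active = percent inhibition above a cutoff equal to the mean of all tested compounds plus 3 SD, cut at about 15% in these data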;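 also: 0% = PAD4 with RCA probe and DMSO and 100% = probe without PAD4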
Apaf1 inhib – inhibitors of human Apaf-1 apoptosome | AID 489030 | reconstituted apoptosome caspase-3 activity, DEVD-Rh110 fluorescence | O14727 | 0.71% of 330,000 active | inhibition, % at 20 µM; active = inhibition of at least 40% at 20 µM;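 also: plate controls were DMSO wells for no effect and DEVD-CHO caspase inhibitor wells for full effect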
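Material: cell-free apoptosome with Apaf-1, procaspase-3 and caspase-9; Buffer or medium: Hepes pH 7.5 with detergent and BSA; Reagent: cytochrome c trigger plus (Z-DEVD)2-Rh110 caspase-3 substrate; Times: compound with Apaf-1, dATP, procaspase-3 30 min, then 50 min reaction, room temperature; Technique: Rh110 fluorescence intensity.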
GSTO1 inh conf – GSTO1 (human) inhibition, confirmation | shares compounds with GSTO1 counter | AID 2176 | recombinant GSTO1, probe fluorescence polarization | inhibition, % at 5.96 µM | 54% of 2,400 active;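 active = inhibition above the primary screen's cutoff, its mean inhibition plus 3 SD, cut at about 35% in these data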;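 also: loss of polarization as inhibitors block binding of rhodamine sulfonate ester activity probe; 0% = GSTO1 with DMSO and 100% = wells lacking GSTO1 enzyme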
GSTO1 ABPP inh – GSTO1 (human) inhibition by gel ABPP; shares compounds with GSTO1 counter; recombinant GSTO1, gel ABPP SE-Rh probe fluorescence; inhibition, % at 1 µM; 30% of 130 active; AID 463110;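 active = inhibition of the enzyme GSTO1 above about 75%, limit read from the data; inactive = inhibition below that limit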
* hit, by the source's call; i = inactive; nt = no result given.

SMILES | PP5 primary | UCH37 DUB inh | CTSL1 counter | GSTO1 counter | PAD4 FP inh | Apaf1 inhib | GSTO1 inh conf | others
COc1ccc(NC(C)C(=O)NN=Cc2ccc([N+](=O)[O-])s2)cc1 (configuration not stated) | nt | 10 | nt | nt | nt | nt | nt
O=C(CN1CCCC1)N/N=C/c1c(O)ccc2ccccc12 | 0 | nt | 1 | 38* | -12 | 4 | 5
CC(=O)Nc1ccc(C(=O)OCc2ccccc2Br)cc1 | 6 | 2 | 3 | 3 | -1 | 7 | nt
CCOC(=O)C1CCN(C(=O)Nc2ccc3nc(-c4ccco4)c(-c4ccco4)nc3c2)CC1 | 5 | -45 | 6 | 80* | -3 | 70* | 32
COc1cc(C=NO)cc(Br)c1OCc1ccc(Cl)cc1 | nt | 0 | nt | nt | nt | nt | nt
NC(N)=NN=Cc1cccc([N+](=O)[O-])c1O | nt | 4 | nt | nt | nt | nt | nt
COC(=O)CCC(=O)OC1(C)C(=O)C2=CN(Cc3ccc(OC)cc3)C(c3ccc(OC)cc3)=CC2=C(Br)C1=O (configuration not stated) | 4 | 1 | -6 | 38* | -13 | 30 | 39*
Cc1ccc(O)c(C=NNC(=O)c2[nH]ncc2Br)c1 | nt | -8 | nt | nt | nt | nt | nt
O=C(ON=C(c1ccccc1)c1ccncc1)c1ccccc1Cl | nt | 5 | nt | nt | nt | nt | nt
COc1cc(-c2nnc(SCc3cc(=O)oc4cc(O)c(O)cc34)o2)cc(OC)c1OC | 2 | 7 | 2 | 59* | 2 | -3 | 39*
COc1cccc2cc(-c3ccnc(=S)[nH]3)oc12 | -3 | nt | 2 | -13 | 45* | 0 | nt
Cn1c(=O)c2ccccc2n2c(CCl)nnc12 | 1 | 3 | 28* | 80* | 3 | 9 | 86* | GSTO1 ABPP inh=49
Cc1cc(=O)[nH]c(NN=Cc2c(C)nn(-c3ccccc3Cl)c2Cl)n1 | nt | 3 | nt | nt | nt | nt | nt
O=C(CCl)N1CCCC1c1ccc2c(c1)OCCO2 (configuration not stated) | -1 | nt | 75* | 55* | 1 | 6 | 70* | GSTO1 ABPP inh=7
CC(CC(=O)Nc1cccc(Br)c1)=NNC(=O)c1ccc(O)cc1O | nt | 2 | nt | nt | nt | nt | nt
COC(=O)CCC(=O)OC1(C)C(=O)C2=CN(CCc3c[nH]c4ccccc34)C(c3ccc(OC)cc3)=CC2=C(Br)C1=O (configuration not stated) | 3 | nt | -4 | 21 | -7 | 6 | nt
Nc1ccc(S(=O)(=O)Nc2ccc(S(N)(=O)=O)cc2)cc1 | 1 | -1 | 1 | 6 | 2 | -5 | nt
Nc1nonc1-n1nnc(C(=O)NN=Cc2ccncc2)c1CSc1ccc(Cl)cc1 | nt | 1 | nt | nt | nt | nt | nt
O=C(N=Nc1c(O)[nH]c2ccc([N+](=O)[O-])cc12)c1ccccc1Cl | 4 | 11 | -2 | 45* | -1 | -6 | 18
O=C(NN=Cc1ccc(OCC(=O)N2CCCC2)cc1)C(=O)Nc1ccccc1F | nt | 5 | nt | nt | nt | nt | nt
CCOC(=O)Cn1c(COc2ccccc2OC)[n+](C)c2ccccc21 | 1 | 5 | -2 | 5 | -2 | -7 | nt
Cc1ccc(C2Nc3cccc4cccc(c34)N2)s1 | 0 | -4 | 1 | 44* | -10 | 35 | 11
Cc1nn(Cc2ccc(Cl)cc2Cl)c(C)c1NC(=O)CCl | -1 | 6 | 13 | 97* | -4 | -4 | 97*
O=C(Nc1nc(-c2ccco2)c(-c2ccco2)s1)c1cnccn1 | 0 | nt | 6 | 45* | -10 | 26 | 10
O=C(NCCCN1CCOCC1)c1ccccc1 | 2 | 3 | -2 | 6 | -6 | -7 | nt
SMILES | PP5 primary | UCH37 DUB inh | CTSL1 counter | GSTO1 counter | PAD4 FP inh | Apaf1 inhib | GSTO1 inh conf | others
COC(=O)C1Cc2ccccc2CN1C(=O)CCl (configuration not stated) | -2 | 3 | 48* | 90* | -5 | -11 | 99*
Cc1cccc(N(Cc2cc(=O)[nH]c3ccccc23)C(=O)CCl)c1 | -1 | nt | 6 | 90* | 14 | 15 | 91* | GSTO1 ABPP inh=76*
CCN(CC)S(=O)(=O)c1cccc(C(=O)N/N=C/c2ccc(O)c(O)c2O)c1 | 3 | nt | -3 | 63* | -1 | nt | 20
Cc1ccc(NC(=O)CSc2nnc(CN3CCOCC3)n2C)cc1C | 3 | 6 | 1 | 4 | -4 | -7 | nt
Cc1ccc(S(=O)(=O)N2CCN(CC(=O)NN=Cc3ccccn3)CC2)cc1 | nt | 2 | nt | nt | nt | nt | nt
COc1ccc(OC)c(S(=O)(=O)Nc2ccc(O)c3ccccc23)c1 | 4 | 1 | -4 | 60* | -2 | 13 | 8
Cc1cc(NN=Cc2ccccc2[N+](=O)[O-])nc(-n2nc(C)cc2C)n1 | nt | 3 | nt | nt | nt | nt | nt
c1coc(-c2nc3ccccc3nc2-c2ccco2)c1 | 0 | -137 | 11 | 62* | 7 | 32 | 61*
CCN(c1ccccc1)S(=O)(=O)c1cc(NC(=O)CSc2n[nH]c(=O)[nH]c2=O)ccc1Cl | 1 | 3 | 7 | 52* | 2 | -25 | 67*
O=C(NCc1ccccc1)c1c(Cl)nc(Cl)c(Cl)c1Cl | -3 | 5 | -2 | 41* | 0 | 2 | 58*
COc1ccc(OC)c(-c2nc(C(=O)NC3CCN(Cc4ccccc4)CC3)cc3c2[nH]c2ccccc23)c1 | 3 | -13 | 3 | -1 | 2 | 38 | nt
CC(=NNc1ccc(S(N)(=O)=O)cc1[N+](=O)[O-])c1cccnc1 | nt | 4 | nt | nt | nt | nt | nt
Cc1cccc[n+]1C1C(c2ccc([N+](=O)[O-])cc2)C(C#N)=C(C(=C=[N-])C#N)NC1(O)C1CC1 (configuration not stated) | 0 | 5 | 1 | 40* | 9 | 20 | 48*
Cc1ccc(OCC(=O)NNC(=O)c2ccc3c(=O)n4c(nc3c2)CCC4)cc1 | 1 | -10 | -13 | -13 | -7 | 4 | nt
O=S(=O)(c1ccc(Cl)cc1)c1cc(O)ccc1O | 1 | 1 | -3 | 61* | -1 | 2 | 2
Cc1cc(C(=O)N/N=C/c2ccc([N+](=O)[O-])o2)c(C)o1 | -3 | nt | 3 | 38* | -6 | 16 | 7
O=C(NN=Cc1ccccn1)c1cccc(C(=O)NN=Cc2ccccn2)n1 | nt | 0 | nt | nt | nt | nt | nt
C=CCN1C=C2C(=O)C(C)(OC(=O)c3ccco3)C(=O)C(C=C)=C2C=C1C1CC1 (configuration not stated) | 6 | nt | 0 | 39* | 13 | 23 | 12
CCc1ccc(S(=O)(=O)Nc2ccc(O)c3ccccc23)cc1 | 4 | nt | -3 | 53* | 12 | 14 | 2
CC1(C)Cc2c(sc(N=CN3CCOCC3)c2C#N)C(C)(C)N1 | nt | 4 | nt | nt | nt | nt | nt
Cc1ccc(S(=O)(=O)N(CC2CO2)c2cc(Cl)ccc2Cl)cc1 (configuration not stated) | 3 | 5 | 5 | 85* | 0 | 11 | 91* | GSTO1 ABPP inh=0

Screening results (PubChem BioAssay)
